Results from different studies.
Protocols differ between the studies behind these lines.
Target: Ephrin type-B receptor 2 (EPHB2, Homo sapiens, UniProt P29323)
Sequence (P29323 19-1055, as in one of the studies): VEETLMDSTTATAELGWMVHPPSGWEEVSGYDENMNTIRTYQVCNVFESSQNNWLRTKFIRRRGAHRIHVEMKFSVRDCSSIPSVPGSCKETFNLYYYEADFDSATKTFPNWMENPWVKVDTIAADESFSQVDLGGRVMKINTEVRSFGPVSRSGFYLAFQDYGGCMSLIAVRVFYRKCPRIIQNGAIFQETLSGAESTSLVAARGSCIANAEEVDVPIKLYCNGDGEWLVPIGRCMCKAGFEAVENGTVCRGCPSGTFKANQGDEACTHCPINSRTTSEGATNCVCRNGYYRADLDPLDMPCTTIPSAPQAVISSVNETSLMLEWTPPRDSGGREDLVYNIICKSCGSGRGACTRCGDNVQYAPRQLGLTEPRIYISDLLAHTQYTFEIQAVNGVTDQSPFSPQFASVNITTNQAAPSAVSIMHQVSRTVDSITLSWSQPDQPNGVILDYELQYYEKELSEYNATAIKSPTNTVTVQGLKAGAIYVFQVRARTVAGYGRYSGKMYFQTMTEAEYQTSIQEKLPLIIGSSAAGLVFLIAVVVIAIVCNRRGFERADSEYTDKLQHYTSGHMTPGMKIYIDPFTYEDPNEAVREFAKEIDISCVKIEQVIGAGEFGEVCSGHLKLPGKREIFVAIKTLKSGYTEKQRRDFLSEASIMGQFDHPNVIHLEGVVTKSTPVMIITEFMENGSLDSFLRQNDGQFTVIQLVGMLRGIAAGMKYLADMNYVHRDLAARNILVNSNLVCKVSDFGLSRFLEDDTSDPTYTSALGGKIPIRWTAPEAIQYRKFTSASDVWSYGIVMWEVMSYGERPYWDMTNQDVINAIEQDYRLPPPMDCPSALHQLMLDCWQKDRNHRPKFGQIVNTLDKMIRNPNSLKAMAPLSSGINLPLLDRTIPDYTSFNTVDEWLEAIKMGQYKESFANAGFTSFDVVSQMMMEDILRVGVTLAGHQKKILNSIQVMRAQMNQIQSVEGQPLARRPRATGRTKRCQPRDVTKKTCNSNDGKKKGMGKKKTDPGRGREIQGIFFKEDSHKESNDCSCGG

N#CC1(c2ccccn2)CCN(Cc2cc(C(=O)O)c(=O)n3ccccc23)CC1 — remaining binding (cell-free assay; competition with immobilised ligand; 1 µM): 100%
O=c1[nH]c2ccccc2n1C1CCN(Cc2ccc(-c3[nH]c4cc5ncnc5cc4nc3-c3ccccc3)cc2)CC1 — remaining signal (cell-free assay; 0.5 µM): 108%
Cn1cncc1[C@@](O)(COc1ccc(C#N)cc1-c1ccc(OC(F)(F)F)cc1)c1ccc(C#N)cc1 — remaining binding (cell-free assay; competition with immobilised ligand; 1 µM): 100%
CC(C)(C)c1cc(C=C(C#N)C#N)cc(Br)c1O — remaining activity (enzyme activity; inhibitor; 0.5 µM): 100%
COc1cc(Nc2ncc(F)c(Nc3ccc4c(n3)NC(=O)C(C)(C)O4)n2)cc(OC)c1OC — inhibition (binding; competition with immobilised ligand; 10 µM): 50%
Cn1cc(-c2cc(F)cc(N3CCn4c(cc5c4CCCC5)C3=O)c2CO)cc(Nc2ccc(N3CCN(C4COC4)CC3)cn2)c1=O — inhibition (enzyme activity; inhibitor; 0.1 µM): 14%
Cc1nn(C)cc1-c1nc2c(N3CCN(Cc4ccc(Cl)cc4)CC3)c(Cl)cnc2[nH]1 — remaining binding (binding; competition with immobilised ligand; 1 µM): 100%
Cn1cc(-c2cccc(N3CCc4c(sc5c4CC(C)(C)C5)C3=O)c2CO)cc(Nc2ccncn2)c1=O — inhibition (enzyme activity; inhibitor; 1 µM): 1%
COc1ncccc1-c1cnn2ccc(N3CCN(C(=O)OC(C)C)CC3)nc12 — remaining binding (binding; competition with immobilised ligand; 1 µM): 77%
